According to ChEMBL document CHEMBL1143004, “Structure-activity relationship among purpurinimides and bacteriopurpurinimides: trifluoromethyl substituent enhanced the photosensitizing efficacy” (J Med Chem, 2007):

How the values were obtained:
Colon 26 = test: Photosensitizing efficacy in Balb/C mouse implanted with colon26 tumors measured as tumor free at 0.7 umol/kg and light dose 135 J/cm2 after 90 days; assay type: functional
Outline: (§1)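 Female C3H mice given s.c. RIF cells (3 × 10⁵) or female BALB/c mice given colon-26 cells (1 × 10⁶), both on right posterior shoulder. Drug in 1% Tween 80/HBSS given i.v. the day before light, hair depilated. At 24 h p.i., restrained unanaesthetized mice (10/group) got a 1 cm² argon-pumped dye laser spot, 135 J/cm² at 75 mW/cm². Tumor volume L·W²/2; cure = no palpable tumor.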

[1] = Ratio of drug level in tumor to skin of C3H mouse bearing RIF tumors after 24 hrs by IRS; assay type: ADME; conditions: in vivo
Outline: (§2)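 In vivo reflectance spectroscopy in female C3H/RIF or BALB/c/colon-26 mice. Baseline spectrum recorded via fiber bundles on tumor plus overlying skin and on normal skin. Drug 2.5–5.0 µmol/kg i.v. by tail vein, then spectra recorded up to 2 days. Post- to pre-injection spectral ratio compared in tumor versus skin. n = 3.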

RIF = test: Photosensitizing efficacy in RIF cells after 48 hrs by MTT assay in presence of light; assay type: functional, cell-based
Outline: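 RIF cells, 5 × 10³/well, seeded in α-MEM with 10% FCS. Next day drug added at 1.25–20 µM (formulated in 1% Tween 80/5% dextrose, diluted in medium), 24 h dark at 37 °C. Medium replaced, then 708 nm (purpurinimides) or 791 nm (bacteriopurpurinimides) at 3.2 mW/cm², 0.5–20 J/cm². After 48 h dark, MTT 4 h, DMSO, A560. Survival relative to dark and light controls; four wells per point, SD from three experiments.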

[2] = Photosensitizing efficacy in C3H mouse bearing RIF tumors measured as tumor free at 0.7 umol/kg and light dose 135 J/cm2 after 90 days; assay type: functional; outline: as §1
[3] = Ratio of drug level in tumor to skin of Balb/C mouse implanted with colon26 tumor after 24 hrs by IRS; assay type: ADME; conditions: in vivo; outline: as §2
[4] = Photosensitizing efficacy in C3H mouse bearing RIF tumors measured as tumor free at 0.4 umol/kg and light dose 135 J/cm2 after 60 days; assay type: functional; outline: as §1

| Ratio [1] | Compound | also measured |
| --- | --- | --- |
| 4.76 | CCCCOC(C)c1c(C)c2cc3nc(c4c5[nH]c(cc6nc(cc1[nH]2)C(C)=C6CC)c(C)c5C(=O)N(Cc1cc(C(F)(F)F)cc(C(F)(F)F)c1)C4=O)[C@@H](CCC(=O)OC)[C@@H]3C (stereo partly drawn) | Activity (Colon 26): 30%; Activity (RIF): Dose-dependent effect; Activity [2]: 30%; Ratio [3]: 3.38 |
| 3.68 | CCCCOC(C)c1c(C)c2cc3nc(c4c5[nH]c(cc6nc(cc1[nH]2)C(C)=C6CC)c(C)c5C(=O)N(Cc1cc(C(F)(F)F)cc(C(F)(F)F)c1)C4=O)[C@@H](CCC(=O)Nc1ccc(CC(CN(CCN(CC(=O)O)CC(=O)O)CC(=O)O)N(CC(=O)O)CC(=O)O)cc1)[C@@H]3C (stereo partly drawn) | Activity (Colon 26): 70%; Activity [2]: 70%; Ratio [3]: 5.06 |
| 8.89 | CCCCCCCCCCCCOC(C)c1c(C)c2cc3nc(c4c5[nH]c(cc6nc(cc1[nH]2)[C@@H](C)[C@@H]6CC)c(C)c5C(=O)N(Cc1cc(C(F)(F)F)cc(C(F)(F)F)c1)C4=O)[C@@H](CCC(=O)OC)[C@@H]3C (stereo partly drawn) | Activity [4]: 60% |
| 2.48 | CCC1=C(C)c2cc3[nH]c(cc4nc(c5c6[nH]c(cc1n2)c(C)c6C(=O)N(Cc1cc(C(F)(F)F)cc(C(F)(F)F)c1)C5=O)[C@@H](CCC(=O)OC)[C@@H]4C)c(C)c3C(C)OC (stereo partly drawn) |  |
| 1.82 | CCCCCCCCCCCCOC(C)c1c(C)c2cc3nc(c4c5[nH]c(cc6nc(cc1[nH]2)C(C)=C6CC)c(C)c5C(=O)N(Cc1cc(C(F)(F)F)cc(C(F)(F)F)c1)C4=O)[C@@H](CCC(=O)OC)[C@@H]3C (stereo partly drawn) | Activity [4]: 50% |
| 6.87 | CCCCCCCOC(C)c1c(C)c2cc3nc(c4c5[nH]c(cc6nc(cc1[nH]2)[C@@H](C)[C@@H]6CC)c(C)c5C(=O)N(Cc1cc(C(F)(F)F)cc(C(F)(F)F)c1)C4=O)[C@@H](CCC(=O)OC)[C@@H]3C (stereo partly drawn) |  |
| 1.91 | CC[C@@H]1c2cc3[nH]c4c(c5nc(cc6[nH]c(cc(n2)[C@H]1C)c(C(C)OC)c6C)[C@@H](C)[C@@H]5CCC(=O)OC)C(=O)N(Cc1cc(C(F)(F)F)cc(C(F)(F)F)c1)C(=O)c4c3C (stereo partly drawn) |  |
| 1.97 | CCCCCCCOC(C)c1c(C)c2cc3nc(c4c5[nH]c(cc6nc(cc1[nH]2)C(C)=C6CC)c(C)c5C(=O)N(Cc1cc(C(F)(F)F)cc(C(F)(F)F)c1)C4=O)[C@@H](CCC(=O)OC)[C@@H]3C (stereo partly drawn) |  |
| 5.3 | CCCCOC(C)c1c(C)c2cc3nc(c4c5[nH]c(cc6nc(cc1[nH]2)[C@@H](C)[C@@H]6CC)c(C)c5C(=O)N(Cc1cc(C(F)(F)F)cc(C(F)(F)F)c1)C4=O)[C@@H](CCC(=O)OC)[C@@H]3C (stereo partly drawn) |  |
